In brackets after ≈: the same amount, converted by molar mass.
What was measured:
Enterococcus faecalis = experiment: Antibacterial activity against Enterococcus faecalis ATCC 29213 by broth microdilution method; assay type: functional
Method in brief: (§1)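 CLSI broth microdilution with double dilutions in 96-well plates. For streptococci, 5% horse serum replaced lysed blood in the medium. Inocula were grown on Columbia agar with 5% sheep blood for streptococci, Mueller–Hinton chocolate agar for H. influenzae, and Mueller–Hinton agar for staphylococci. Read-out is MIC in mg/L.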

Haemophilus influenzae = experiment: Antibacterial activity against Haemophilus influenzae ATTC 49247 by broth microdilution method; assay type: functional; method in brief: as §1
Moraxella catarrhalis = experiment: Antibacterial activity against Moraxella catarrhalis ATCC 23246 by broth microdilution method; assay type: functional; method in brief: as §1
Streptococcus pyogenes [1] = experiment: Antibacterial activity against efflux mediated macrolide-resistant Streptococcus pyogenes Finland 2 by broth microdilution method; assay type: functional
Method in brief: (§2)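 MICs by CLSI broth microdilution with double dilutions, except that Streptococcus medium used 5% horse serum in place of lysed blood. Bacteria were pre-grown on Columbia agar with 5% sheep blood (streptococci) or Mueller–Hinton agar (staphylococci).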

Streptococcus pyogenes [2] = experiment: Antibacterial activity against constitutive-resistant to macrolide, licosamide and streptogramin Streptococcus pyogenes 166 GR-Micro by broth microdilution method; assay type: functional; method in brief: as §2
Streptococcus pyogenes [3] = experiment: Antibacterial activity against erythromycin susceptible Streptococcus pyogenes 3565 by broth microdilution method; assay type: functional; method in brief: as §1
Streptococcus pneumoniae [4] = experiment: Antibacterial activity against inducible-resistant to macrolide, licosamide and streptogramin Streptococcus pneumoniae 134 GR-M by broth microdilution method; assay type: functional; method in brief: as §2
Streptococcus pneumoniae [5] = experiment: Antibacterial activity against constitutive-resistant to macrolide, licosamide and streptogramin Streptococcus pneumoniae 58 Spain by broth microdilution method; assay type: functional; method in brief: as §2
Staphylococcus aureus [6] = experiment: Antibacterial activity against efflux mediated macrolide-resistant Staphylococcus aureus PK1 by broth microdilution method; assay type: functional; method in brief: as §2
Staphylococcus aureus [7] = experiment: Antibacterial activity against constitutive-resistant to macrolide, licosamide and streptogramin Staphylococcus aureus PK2 by broth microdilution method; assay type: functional; method in brief: as §2
Staphylococcus aureus [8] = experiment: Antibacterial activity against inducible-resistant to macrolide, licosamide and streptogramin Staphylococcus aureus 90265/97 by broth microdilution method; assay type: functional; method in brief: as §2
Staphylococcus aureus [9] = experiment: Antibacterial activity against Staphylococcus aureus ATCC 13709 by broth microdilution method; assay type: functional; method in brief: as §1
Rattus norvegicus = experiment: Antiinflammatory activity against ovalbumin-induced airway allergic Brown-Norway rat model assessed as decrease of eosinophils in bronchoalveolar lavage fluid at 32 mg/kg administered intranasally as dry powder measured on day 29 after ovalbumin challenge (reference value: 53.1%); assay type: functional, Lung; set-up: scale not given: the % may be the effect or the level left
[10] = Half life in Balb/c mouse lung at 2 mg/kg, administered intranasally; assay type: ADME, organism-based; set-up: dose 2 mg/kg; conditions: inhaled or intranasal
Method in brief: (§3)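 Male Balb/c mice (21–25 g) dosed intranasally with freshly prepared formulation in 1% DMSO plus 0.125% CMC. Terminal bleeding and lung collection from 5 min to 72 h. K2EDTA blood taken as blood aliquots or spun for plasma. Lung homogenised 1:5 in water. Samples were protein-precipitated with acetonitrile/methanol (2:1) plus roxithromycin internal standard and quantified by LC–MS/MS. LLOQ 0.5 ng/mL (blood/plasma) and 2.5 ng/mL (lung).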

[11] = AUC (0 to infinity) in Balb/c mouse lung at 2 mg/kg, administered intranasally; assay type: ADME, organism-based; set-up: time infinity, route nasal, dose 2 mg/kg; conditions: inhaled or intranasal; method in brief: as §3
[12] = Tmax in Balb/c mouse plasma at 2 mg/kg, administered intranasally; assay type: ADME, organism-based; set-up: dose 2 mg/kg; conditions: inhaled or intranasal; method in brief: as §3
PBMC [13] = experiment: Antiinflammatory activity in human PBMC assessed as inhibition of PHA-induced IL-5 production after 48 hrs; assay type: functional, cell-based
Method in brief: (§4)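 Thawed cryopreserved human PBMCs were preincubated 1 h at 37 °C, 5% CO2, then exposed to test compound for 1 h before LPS, anti-CD3 or PHA stimulation. Supernatants were collected at 6, 24 or 48 h according to each cytokine's peak, and cytokines quantified by Luminex multiplex bead assay. 10-point titration starting at 20 µM, in duplicate, with constant DMSO. Parallel Alamar Blue cytotoxicity check under 48 h PHA.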

PBMC [14] = experiment: Antiinflammatory activity in human PBMC assessed as inhibition of PHA-induced IL-10 production after 48 hrs; assay type: functional, cell-based; method in brief: as §4
PBMC [15] = experiment: Antiinflammatory activity in human PBMC assessed as inhibition of PHA-induced IL-3 production after 48 hrs; assay type: functional, cell-based; method in brief: as §4
PBMC [16] = experiment: Antiinflammatory activity in human PBMC assessed as inhibition of PHA-induced IP-10 production after 24 hrs; assay type: functional, cell-based; method in brief: as §4
PBMC [17] = experiment: Antiinflammatory activity in human PBMC assessed as inhibition of PHA-induced IL-8 production after 6 hrs; assay type: functional, cell-based; method in brief: as §4
PBMC [18] = experiment: Antiinflammatory activity in human PBMC assessed as inhibition of PHA-induced TNFalpha production after 6 hrs; assay type: functional, cell-based; method in brief: as §4
PBMC [19] = experiment: Antiinflammatory activity in human PBMC assessed as inhibition of PHA-induced IL-1beta production after 6 hrs; assay type: functional, cell-based; method in brief: as §4
PBMC [20] = experiment: cells; assay type: functional, cell-based; conditions: Homo sapiens, 48 h
PBMC [21] = experiment: Antiinflammatory activity in human PBMC assessed as inhibition of anti-CD3-induced IL-12p70 production after 48 hrs; assay type: functional, cell-based; method in brief: as §4
PBMC [22] = experiment: Antiinflammatory activity in human PBMC assessed as inhibition of anti-CD3-induced TNFalpha production after 48 hrs; assay type: functional, cell-based; method in brief: as §4
PBMC [23] = experiment: Antiinflammatory activity in human PBMC assessed as inhibition of LPS-induced MIP1alpha production after 6 hrs; assay type: functional, cell-based; method in brief: as §4
PBMC [24] = experiment: Antiinflammatory activity in human PBMC assessed as inhibition of LPS-induced IL-8 production after 6 hrs; assay type: functional, cell-based; method in brief: as §4
PBMC [25] = experiment: Antiinflammatory activity in human PBMC assessed as inhibition of LPS-induced IL-6 production after 6 hrs; assay type: functional, cell-based; method in brief: as §4
PBMC [26] = experiment: Antiinflammatory activity in human PBMC assessed as inhibition of LPS-induced IL-1beta production after 6 hrs; assay type: functional, cell-based; method in brief: as §4
[27] = Drug uptake in mouse J774A1 cells at 10 uM after 3 hrs by LC-MS/MS method; assay type: ADME, cell-based; conditions: j774.a1, 3 h
Method in brief: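 Uptake in J774A.1 macrophages seeded two days before at 2 × 10^5 cells/well. Cells were exposed to 10 µM compound for 3 h in DMEM/25 mM Hepes without supplements, washed with ice-cold PBS and lysed in 0.5% Triton X-100. Lysate was measured by LC–MS/MS, using a cell volume of 1.68 µL per 10^6 cells. Result is the I/E ratio, with E taken as 10 µM.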

[28] = Drug uptake in mouse J774A1 cells assessed as compound retention at 10 uM after 3 hrs by LC-MS/MS method; assay type: ADME, cell-based; conditions: j774.a1, 3 h
Method in brief: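 J774A.1 cells were loaded with 10 µM compound for 3 h in DMEM/25 mM Hepes, then incubated 3 h in fresh medium. Cells were washed, lysed in 0.5% Triton X-100 and analysed by LC–MS/MS. Retention is the percentage of the initially accumulated amount remaining. Triplicates, mean ± SD from one representative experiment.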

[29] = Cmax in Balb/c mouse blood at 2 mg/kg, administered intranasally; assay type: ADME, organism-based; set-up: dose 2 mg/kg, route nasal; conditions: whole blood, inhaled or intranasal; method in brief: as §3
[30] = Tmax in Balb/c mouse blood at 2 mg/kg, administered intranasally; assay type: ADME, organism-based; set-up: dose 2 mg/kg; conditions: whole blood, inhaled or intranasal; method in brief: as §3
[31] = Half life in Balb/c mouse blood at 2 mg/kg, administered intranasally; assay type: ADME, organism-based; set-up: dose 2 mg/kg; conditions: whole blood, inhaled or intranasal; method in brief: as §3
[32] = Ratio of drug AUC lung to blood in Balb/c mouse at 2 mg/kg, administered intranasally; conditions: lung and blood, inhaled or intranasal

CC[C@H]1OC(=O)[C@H](C)[C@@H](O[C@H]2C[C@@](C)(OC)[C@@H](O)[C@H](C)O2)[C@H](C)[C@@H](O[C@@H]2O[C@H](C)C[C@H](N(C)C)[C@H]2O)[C@](C)(O)C[C@@H](C)CN(CCCNC(=O)[C@H]2[C@H](C)C[C@H]3[C@@H]4CCC5=CC(=O)C=C[C@]5(C)[C@@]4(F)[C@@H](O)C[C@@]32C)[C@H](C)[C@@H](O)[C@]1(C)O
MIC (Enterococcus faecalis): 64 µg/mL (≈ 56.3 µM) | MIC (Haemophilus influenzae): 64 µg/mL (≈ 56.3 µM) | MIC (Moraxella catarrhalis): 8 µg/mL (≈ 7.04 µM) | MIC (Streptococcus pyogenes [1]): 32 µg/mL (≈ 28.2 µM) | MIC (Streptococcus pyogenes [2]): > 64 µg/mL | MIC (Streptococcus pyogenes [3]): 0.25 µg/mL (≈ 0.22 µM) | MIC (Streptococcus pneumoniae [4]): > 64 µg/mL | MIC (Streptococcus pneumoniae [5]): 64 µg/mL (≈ 56.3 µM) | MIC (Staphylococcus aureus [6]): > 64 µg/mL | MIC (Staphylococcus aureus [7]): > 64 µg/mL | MIC (Staphylococcus aureus [8]): > 64 µg/mL | MIC (Staphylococcus aureus [9]): 8 µg/mL (≈ 7.04 µM) | Activity (Rattus norvegicus): 43.6% | half-life [10]: 1200 min | AUC(0-inf) [11]: 9680 ng·h/mL | Tmax [12]: 15 min | EC50 (PBMC [13]): 0.606 µM | EC50 (PBMC [14]): 5.12 µM | EC50 (PBMC [15]): 1.27 µM | EC50 (PBMC [16]): > 20 µM | EC50 (PBMC [17]): 3.05 µM | EC50 (PBMC [18]): 1.33 µM | EC50 (PBMC [19]): 13.8 µM | EC50 (PBMC [20]): 0.11 µM | EC50 (PBMC [21]): 0.017 µM | EC50 (PBMC [22]): 0.037 µM | EC50 (PBMC [23]): 7.9 µM | EC50 (PBMC [24]): 9 µM | EC50 (PBMC [25]): > 20 µM | EC50 (PBMC [26]): > 20 µM | Drug uptake [27]: Active | Drug uptake [28]: Active | Cmax [29]: 169 ng/mL | Tmax [30]: 15 min | half-life [31]: 54 min | lung-to-blood AUC ratio [32]: 53

Source: ChEMBL document CHEMBL2311478, “Macrolactonolides: a novel class of anti-inflammatory compounds” (Bioorg Med Chem, 2013)
